Experimental data reported in ChEMBL document CHEMBL4680175, “Sulfonamide-based ring-fused analogues for CAN508 as novel carbonic anhydrase inhibitors endowed with antitumor activity: Design, synthesis, and in vitro biological evaluation” (Eur J Med Chem, 2020).
Active and inactive are the calls of the source. The rule behind the calls is not given here.

How the values were obtained:
KM12 = test: Antitumor activity against human KM12 cells assessed as cell growth inhibition at 10 uM incubated for 48 hrs by sulforhodamine B assay; type: functional; conditions: read-out: GI
Summary of the method: (§1)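 NCI Drug Evaluation Branch protocol: primary single-dose screen at 10 μM across a 57-line human cancer panel. Drug exposure is 48 h. Cell growth and viability are read by sulforhodamine B assay. Data are given as a mean graph of percent growth of treated cells and reported as percentage growth inhibition (GI%).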

[1] = target: Cyclin-dependent kinase 2/cyclin E1 (Homo sapiens, UniProt P24941); test: Inhibition of CDK2/cyclin E (unknown origin) expressed in baculovirus infected Sf21 insect cells using histone H1 as substrate in presence of [gamma33P]ATP
HOP-62 = test: Antitumor activity against human HOP62 cells assessed as cell growth inhibition at 10 uM incubated for 48 hrs by sulforhodamine B assay; type: functional; conditions: read-out: GI; summary of the method: as §1
SN12C = test: Antitumor activity against human SN12C cells assessed as cell growth inhibition at 10 uM incubated for 48 hrs by sulforhodamine B assay; type: functional; conditions: read-out: GI; summary of the method: as §1
HCT-116 = test: Antitumor activity against human HCT116 cells assessed as cell growth inhibition at 10 uM incubated for 48 hrs by sulforhodamine B assay; type: functional; conditions: read-out: GI; summary of the method: as §1
MCF7 = test: Antitumor activity against human MCF7 cells assessed as cell growth inhibition at 10 uM incubated for 48 hrs by sulforhodamine B assay; type: functional; conditions: read-out: GI; summary of the method: as §1
U-251 = test: Antitumor activity against human U251 cells assessed as cell growth inhibition at 10 uM incubated for 48 hrs by sulforhodamine B assay; type: functional; conditions: read-out: GI
Summary of the method: (§2)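 NCI one-dose screen: 57-cell-line panel exposed at 10 μM for 48 h, Drug Evaluation Branch protocol. Growth and viability read by sulforhodamine B; data given as percent growth inhibition from the mean-graph of percent growth of treated cells.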

OVCAR-8 = test: Antitumor activity against human OVCAR-8 cells assessed as cell growth inhibition at 10 uM incubated for 48 hrs by sulforhodamine B assay; type: functional; conditions: read-out: GI; summary of the method: as §1
NCI/ADR-RES = test: Antitumor activity against human NCI/ADR-RES cells assessed as cell growth inhibition at 10 uM incubated for 48 hrs by sulforhodamine B assay; type: functional, cell-based; summary of the method: as §1
CAKI-1 = test: Antitumor activity against human CAKI-1 cells assessed as cell growth inhibition at 10 uM incubated for 48 hrs by sulforhodamine B assay; type: functional; conditions: read-out: GI; summary of the method: as §1
SF-268 = test: Antitumor activity against human SF268 cells assessed as cell growth inhibition at 10 uM incubated for 48 hrs by sulforhodamine B assay; type: functional; conditions: read-out: GI; summary of the method: as §1
NCI-H522 = test: Antitumor activity against human NCI-H522 cells assessed as cell growth inhibition at 10 uM incubated for 48 hrs by sulforhodamine B assay; type: functional; conditions: read-out: GI; summary of the method: as §1
Carbonic anhydrase 12 = Carbonic anhydrase 12 (Homo sapiens, UniProt O43570); test: Inhibition of recombinant human carbonic anhydrase 12 preincubated with enzyme for 15 mins by phenol red dye based stopped flow CO2 hydrase assay
CCRF-CEM = test: Antitumor activity against human CCRF-CEM cells assessed as cell growth inhibition at 10 uM incubated for 48 hrs by sulforhodamine B assay; type: functional; conditions: read-out: GI; summary of the method: as §1
MOLT-4 = test: Antitumor activity against human MOLT4 cells assessed as cell growth inhibition at 10 uM incubated for 48 hrs by sulforhodamine B assay; type: functional; conditions: read-out: GI; summary of the method: as §1
SK-MEL-5 = test: Antitumor activity against human SK-MEL-5 cells assessed as cell growth inhibition at 10 uM incubated for 48 hrs by sulforhodamine B assay; type: functional; conditions: read-out: GI; summary of the method: as §1
RPMI-8226 = test: Antitumor activity against human RPMI8226 cells assessed as cell growth inhibition at 10 uM incubated for 48 hrs by sulforhodamine B assay; type: functional; conditions: read-out: GI; summary of the method: as §1
NCI-H460 = test: Antitumor activity against human NCI-H460 cells assessed as cell growth inhibition at 10 uM incubated for 48 hrs by sulforhodamine B assay; type: functional; conditions: read-out: GI; summary of the method: as §1
Hs-578T = test: Antitumor activity against human HS 578T cells assessed as cell growth inhibition at 10 uM incubated for 48 hrs by sulforhodamine B assay; type: functional; conditions: read-out: GI; summary of the method: as §1
MDA-MB-468 = test: Antitumor activity against human MDA-MB-468 cells assessed as cell growth inhibition at 10 uM incubated for 48 hrs by sulforhodamine B assay; type: functional; conditions: read-out: GI; summary of the method: as §1
T47D = test: Antitumor activity against human T-47D cells assessed as cell growth inhibition at 10 uM incubated for 48 hrs by sulforhodamine B assay; type: functional; conditions: read-out: GI; summary of the method: as §2
RXF 393 = test: Antitumor activity against human RXF 393 cells assessed as cell growth inhibition at 10 uM incubated for 48 hrs by sulforhodamine B assay; type: functional; conditions: read-out: GI; summary of the method: as §1
HOP-92 = test: Antitumor activity against human HOP92 cells assessed as cell growth inhibition at 10 uM incubated for 48 hrs by sulforhodamine B assay; type: functional; conditions: read-out: GI; summary of the method: as §1
K562 = test: Antitumor activity against human K562 cells assessed as cell growth inhibition at 10 uM incubated for 48 hrs by sulforhodamine B assay; type: functional; conditions: read-out: GI; summary of the method: as §1
DU-145 = test: Antitumor activity against human DU-145 cells assessed as cell growth inhibition at 10 uM incubated for 48 hrs by sulforhodamine B assay; type: functional; conditions: read-out: GI; summary of the method: as §1
NCI-H226 = test: Antitumor activity against human NCI-H226 assessed as cell growth inhibition at 10 uM incubated for 48 hrs by sulforhodamine B assay; type: functional; conditions: read-out: GI; summary of the method: as §1
BT-549 = test: Antitumor activity against human BT-549 cells assessed as cell growth inhibition at 10 uM incubated for 48 hrs by sulforhodamine B assay; type: functional; conditions: read-out: GI; summary of the method: as §1
Carbonic anhydrase 2 = Carbonic anhydrase 2 (Homo sapiens, UniProt P00918); test: Inhibition of recombinant human carbonic anhydrase 2 preincubated with enzyme for 15 mins by phenol red dye based stopped flow CO2 hydrase assay
SF-539 = test: Antitumor activity against human SF539 cells assessed as cell growth inhibition at 10 uM incubated for 48 hrs by sulforhodamine B assay; type: functional; conditions: read-out: GI; summary of the method: as §1
UO-31 = test: Antitumor activity against human UO-31 cells assessed as cell growth inhibition at 10 uM incubated for 48 hrs by sulforhodamine B assay; type: functional; conditions: read-out: GI; summary of the method: as §2
Carbonic anhydrase 9 = Carbonic anhydrase 9 (Homo sapiens, UniProt Q16790); test: Inhibition of recombinant human carbonic anhydrase 9 preincubated with enzyme for 15 mins by phenol red dye based stopped flow CO2 hydrase assay
MDA-MB-231 = test: Antitumor activity against human MDA-MB-231/ATCC cells assessed as cell growth inhibition at 10 uM incubated for 48 hrs by sulforhodamine B assay; type: functional; conditions: read-out: GI; summary of the method: as §1
OVCAR-3 = test: Antitumor activity against human OVCAR-3 cells assessed as cell growth inhibition at 10 uM incubated for 48 hrs by sulforhodamine B assay; type: functional; conditions: read-out: GI; summary of the method: as §1
SK-MEL-2 = test: Antitumor activity against human SK-MEL-2 cells assessed as cell growth inhibition at 10 uM incubated for 48 hrs by sulforhodamine B assay; type: functional; conditions: read-out: GI; summary of the method: as §1
Malme-3M = test: Antitumor activity against human MALME-3M cells assessed as cell growth inhibition at 10 uM incubated for 48 hrs by sulforhodamine B assay; type: functional; conditions: read-out: GI; summary of the method: as §1
IGROV-1 = test: Antitumor activity against human IGROV1 cells assessed as cell growth inhibition at 10 uM incubated for 48 hrs by sulforhodamine B assay; type: functional; conditions: read-out: GI; summary of the method: as §1
SNB-75 = test: Antitumor activity against human SNB-75 cells assessed as cell growth inhibition at 10 uM incubated for 48 hrs by sulforhodamine B assay; type: functional; conditions: read-out: GI; summary of the method: as §2
NCI-H322M = test: Antitumor activity against human NCI-H322M cells assessed as cell growth inhibition at 10 uM incubated for 48 hrs by sulforhodamine B assay; type: functional; conditions: read-out: GI; summary of the method: as §1
LOX IMVI = test: Antitumor activity against human LOX IMVI cells assessed as cell growth inhibition at 10 uM incubated for 48 hrs by sulforhodamine B assay; type: functional; conditions: read-out: GI; summary of the method: as §1

Chain of Carbonic anhydrase 12 (O43570 whole entry): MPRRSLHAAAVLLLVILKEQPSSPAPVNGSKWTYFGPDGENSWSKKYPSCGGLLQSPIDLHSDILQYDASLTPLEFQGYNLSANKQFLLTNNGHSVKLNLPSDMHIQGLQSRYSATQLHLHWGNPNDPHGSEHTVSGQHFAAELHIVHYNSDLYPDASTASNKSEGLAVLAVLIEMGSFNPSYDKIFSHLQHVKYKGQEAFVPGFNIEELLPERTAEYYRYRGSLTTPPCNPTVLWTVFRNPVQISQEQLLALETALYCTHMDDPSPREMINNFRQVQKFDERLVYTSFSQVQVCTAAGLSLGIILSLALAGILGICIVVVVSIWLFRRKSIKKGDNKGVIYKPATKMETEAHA

Row | SMILES | inhibition of growth at 10 µM (KM12) [%] | IC50 [1] [µM] | inhibition of growth at 10 µM (HOP-62) [%] | inhibition of growth at 10 µM (SN12C) [%] | inhibition of growth at 10 µM (HCT-116) [%] | inhibition of growth at 10 µM (MCF7) [%] | inhibition of growth at 10 µM (U-251) [%] | inhibition of growth at 10 µM (OVCAR-8) [%] | Activity (NCI/ADR-RES) | inhibition of growth at 10 µM (CAKI-1) [%] | inhibition of growth at 10 µM (SF-268) [%] | inhibition of growth at 10 µM (NCI-H522) [%] | Ki (Carbonic anhydrase 12) [µM] | inhibition of growth at 10 µM (CCRF-CEM) [%] | inhibition of growth at 10 µM (MOLT-4) [%] | inhibition of growth at 10 µM (SK-MEL-5) [%] | inhibition of growth at 10 µM (RPMI-8226) [%] | inhibition of growth at 10 µM (NCI-H460) [%] | inhibition of growth at 10 µM (Hs-578T) [%] | inhibition of growth at 10 µM (MDA-MB-468) [%] | other results
1 | N#Cc1c(-c2ccc(Cl)cc2)nc2c(/N=N/c3ccc(S(N)(=O)=O)cc3)c(N)nn2c1N | 75 | > 12.5 | 24 | 27 | 34 | 51 | 30 | 25 | inactive | 26 | 23 | 29 | 0.0142 | 65 | 82 | 31 | 58 | 21 | 30 | 56 | inhibition of growth at 10 µM (T47D): 56%; inhibition of growth at 10 µM (RXF 393): 29%; inhibition of growth at 10 µM (HOP-92): 29%; inhibition of growth at 10 µM (K562): 28%; inhibition of growth at 10 µM (DU-145): 40%; inhibition of growth at 10 µM (NCI-H226): 25%; inhibition of growth at 10 µM (BT-549): 35%; Ki (Carbonic anhydrase 2): 0.496 µM; inhibition of growth at 10 µM (SF-539): 25%; inhibition of growth at 10 µM (UO-31): 36%; Ki (Carbonic anhydrase 9): 0.0313 µM; inhibition of growth at 10 µM (MDA-MB-231): 52%; inhibition of growth at 10 µM (OVCAR-3): 25%; inhibition of growth at 10 µM (SK-MEL-2): 24%
2 | Nc1nn2cc(-c3ccc(Br)cc3)[nH]c2c1/N=N/c1ccc(S(N)(=O)=O)cc1 | 39 | > 12.5 | 37 | 58 | 62 | 33 | 38 | 37 | inactive | 82 | 42 | 55 | 0.0528 | 45 | 42 | 45 | 55 | 62 | 54 | 51 | inhibition of growth at 10 µM (Malme-3M): 64%; inhibition of growth at 10 µM (IGROV-1): 72%; inhibition of growth at 10 µM (SNB-75): 64%; inhibition of growth at 10 µM (T47D): 46%; inhibition of growth at 10 µM (RXF 393): 55%; inhibition of growth at 10 µM (HOP-92): 29%; inhibition of growth at 10 µM (K562): 38%; inhibition of growth at 10 µM (DU-145): 47%; inhibition of growth at 10 µM (BT-549): 25%; Ki (Carbonic anhydrase 2): 0.0493 µM; inhibition of growth at 10 µM (SF-539): 42%; inhibition of growth at 10 µM (UO-31): 74%; Ki (Carbonic anhydrase 9): 0.0449 µM; inhibition of growth at 10 µM (NCI-H322M): 65%; inhibition of growth at 10 µM (MDA-MB-231): 43%; inhibition of growth at 10 µM (OVCAR-3): 27%; inhibition of growth at 10 µM (SK-MEL-2): 53%; inhibition of growth at 10 µM (LOX IMVI): 64%
